Bioassay records from PubChem BioAssay.
Shown are actives, neighbours in structure and some others; about 3% of the full set was active somewhere.
5HT1a antag – 5-HT1a (human) receptor antagonism; CHO 5-HT1a Ga15 NFAT-bla reporter, antagonist mode; inhibition, % at 10 µM; hit rate 0.68% among 62,000; AID 612;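 active = inhibition above the mean of all tested compounds plus 3 SD, cut at about 43% in these data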;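 note: receptor stimulated by 5-CT agonist at 100 nM near EC80; beta-lactamase reporter measured by ratiometric fluorescence of a cleavable substrate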
HTR1A agonist – agonists of human 5-HT1a serotonin receptor; P08908; CHO 5-HT1a Ga15 NFAT-bla reporter, FRET ratio; 0% basal, 100% maximal reference agonist; activation, % at 10 µM; hit rate 0.56% among 65,000;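 active = activation above the screen-wide mean activation plus 3 SD, cut at about 19% in these data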;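 note: 0% = DMSO wells and 100% = 5-CT at EC100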
HTR1E agonist – activates the human 5-HT1E serotonin receptor; activation, % at 6 µM; hit rate 0.69% among 65,000; CHO 5-HT1E Ga15 NFAT-bla reporter, FRET; 0% DMSO wells, 100% control agonist wells; AID 574;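 active = activation above a set limit, the screen-wide mean activation plus 3 SD, cut at about 8.5% in these data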;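 note: 100% = positive control agonist at 1 µM giving full maximal response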
HTR1E antagonist – 5-HT1E (human) receptor antagonism; P28566; CHO 5-HT1E Ga15 NFAT-bla reporter, FRET, antagonist; inhibition, % at 6 µM; hit rate 0.99% among 65,000; AID 571;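 active = inhibition above a set limit, the mean inhibition across every tested compound plus 3 SD, cut at about 29% in these data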;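 note: signal is the 460 over 535 nm emission ratio of beta-lactamase substrate; 0% = agonist plus DMSO wells and 100% = wells without agonist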
S1P3 agonist – activates the human S1P3 receptor; hit rate 0.1% among 60,000; AID 373; activation, % at 4.5 µM; S1P3 NFAT-BLA reporter cells, agonism, FRET ratio; relative to 1 µM S1P, basal subtracted; Q99500;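 active = activation above the screen-wide mean plus 3 SD, cut at about 4.5% in these data, passing the limit was not always enough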
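Material: Human S1P3 NFAT-BLA reporter CHO cells | Incubation: Overnight plating, 4 h compound 37 °C, 2 h substrate RT | Signal: FRET β-lactamase substrate fluorescence, excitation 405 nm, 460/535 nm emission ratio, background-subtracted | Compound: 4.5 µM final, single dose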
S1P1 ag pot – S1P1 (human) agonism or agonism potentiation; P21453; S1P1 CRE-bla cells, forskolin, beta-lactamase FRET, potentiator mode; S1P1 agonist co-added at EC20, 2 nM; 100% = saturating reference agonist, 0% = basal; activation, % at 9.5 µM; hit rate 0.57% among 56,000; AID 449;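 active = activation above a cutoff set at the mean activation of all tested compounds plus 3 SD, cut at about 54% in these data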;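 note: forskolin at 4 µM as EC80 and the EC20 agonist is SEW2871; 100% = SEW2871 at its EC100 plus forskolin at EC80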
Target sequence (P21453 whole entry, looked up): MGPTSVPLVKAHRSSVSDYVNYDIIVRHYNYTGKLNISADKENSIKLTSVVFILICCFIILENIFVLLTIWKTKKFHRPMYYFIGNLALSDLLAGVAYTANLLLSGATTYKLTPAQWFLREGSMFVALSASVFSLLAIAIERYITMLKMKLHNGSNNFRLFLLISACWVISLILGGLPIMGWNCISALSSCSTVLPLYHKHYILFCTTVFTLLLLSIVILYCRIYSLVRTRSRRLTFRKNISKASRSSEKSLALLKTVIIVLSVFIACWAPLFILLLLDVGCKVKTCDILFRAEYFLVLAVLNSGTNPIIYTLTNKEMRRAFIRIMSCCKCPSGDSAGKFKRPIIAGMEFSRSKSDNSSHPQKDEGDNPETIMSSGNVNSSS
* hit, by the source's call; x = not tested or not shown.

SMILES	5HT1a antag	HTR1A agonist	HTR1E agonist	HTR1E antagonist	S1P3 agonist	S1P1 ag pot
CCOC(=O)c1c(C)[nH]c(C(C)=O)c1C	-11	-1	0	5	-1	-26
Cc1ccc(C(=O)OCc2cn3ccccc3n2)cc1	4	101*	0	-5	0	7
CC(C)Nc1nc(-c2ccccc2)nc(-n2ccnc2)n1	36	-2	8	30*	-1	2
Cc1ccc2c(c1)N(CCCC(=O)NCCCN1CCCC1=O)C(=O)CO2	-14	0	1	2	0	-5
Cc1sc2ncnc(SCC(=O)c3cccs3)c2c1C	2	-2	0	3	-1	34
CCCCC(c1nnnn1CC1CCCO1)N1CCN(c2cccc(C)c2C)CC1 (stereo not given)	38	1	38*	3	-1	14
CC(C)(C)C(=O)C(Oc1cccc2nonc12)n1cncn1 (stereo not given)	-13	-4	0	-9	-1	5
CCN(Cc1ccccc1)C(c1cccs1)c1nnnn1C1CCCCC1 (stereo not given)	44*	-1	0	7	-1	-11
CCNC(=O)CSc1nc2ccccc2c(=O)n1CCCOC(C)C	0	-3	1	-16	0	-8
O=c1[nH]cnc2cc(Cl)ccc12	5	50*	-2	1	-1	11
COc1cc2c(C(=O)NCCCN3CCN(c4cccc(Cl)c4)CC3)cn(C)c(=O)c2cc1OC	5	12	16*	12	x	x
CCOc1ccccc1N1CCN(CC(O)COc2ccc3c(C)cc(=O)oc3c2)CC1 (stereo not given)	89*	5	0	6	x	x
CN1C(=O)C(C(=O)NC(C)(C)C)C2c3ccccc3OC13CCCCC23 (stereo not given)	8	0	0	-2	0	5
CCc1ccc(-c2nc(-c3ccncc3)no2)cc1	2	0	0	-6	-1	76*
